Diaph act CS: diaphorase activation or chemical reduction counter-screen. Diaphorase/resazurin coupled assay, resorufin fluorescence, 16 min; hits give high values; 1 = vehicle wells, 0 = NADH-free wells. activation factor at 20 µM. 190,000 compounds, 0.005% hits;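 active = diaphorase activity raised at least twofold by the compound at 20 µM; inactive = activation factor below 2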
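Material: bacterial diaphorase enzyme (C. kluyveri); amount: enzyme 0.07 U/mL final; reagent: NADH substrate 0.114 mM plus resazurin dye 0.1 mM, final; doses: single compound dose of 20 µM, 1% DMSO final; timing: 16 min enzyme reaction, ambient temperature; measured by: fluorescence of resorufin, 544 nm excitation, 590 nm emission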
Arbovirus anti: antivirals against arbovirus infection; arbovirus infection cell-based antiviral screen; inhibition, % at 10 µM; 200,000 compounds, 0.37% hits; in the data active = inhibition above about 30%
HKDC1 inh: inhibitors of human hexokinase HKDC1. Q2TB90. inhibition, % at 20 µM. 340,000 compounds, 0.16% hits. recombinant HKDC1, G6PDH/diaphorase resazurin coupled fluorescence;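 active = inhibition above about 35% when tested at 20 µM, limit read from the data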
Target sequence (Q2TB90 whole entry, looked up): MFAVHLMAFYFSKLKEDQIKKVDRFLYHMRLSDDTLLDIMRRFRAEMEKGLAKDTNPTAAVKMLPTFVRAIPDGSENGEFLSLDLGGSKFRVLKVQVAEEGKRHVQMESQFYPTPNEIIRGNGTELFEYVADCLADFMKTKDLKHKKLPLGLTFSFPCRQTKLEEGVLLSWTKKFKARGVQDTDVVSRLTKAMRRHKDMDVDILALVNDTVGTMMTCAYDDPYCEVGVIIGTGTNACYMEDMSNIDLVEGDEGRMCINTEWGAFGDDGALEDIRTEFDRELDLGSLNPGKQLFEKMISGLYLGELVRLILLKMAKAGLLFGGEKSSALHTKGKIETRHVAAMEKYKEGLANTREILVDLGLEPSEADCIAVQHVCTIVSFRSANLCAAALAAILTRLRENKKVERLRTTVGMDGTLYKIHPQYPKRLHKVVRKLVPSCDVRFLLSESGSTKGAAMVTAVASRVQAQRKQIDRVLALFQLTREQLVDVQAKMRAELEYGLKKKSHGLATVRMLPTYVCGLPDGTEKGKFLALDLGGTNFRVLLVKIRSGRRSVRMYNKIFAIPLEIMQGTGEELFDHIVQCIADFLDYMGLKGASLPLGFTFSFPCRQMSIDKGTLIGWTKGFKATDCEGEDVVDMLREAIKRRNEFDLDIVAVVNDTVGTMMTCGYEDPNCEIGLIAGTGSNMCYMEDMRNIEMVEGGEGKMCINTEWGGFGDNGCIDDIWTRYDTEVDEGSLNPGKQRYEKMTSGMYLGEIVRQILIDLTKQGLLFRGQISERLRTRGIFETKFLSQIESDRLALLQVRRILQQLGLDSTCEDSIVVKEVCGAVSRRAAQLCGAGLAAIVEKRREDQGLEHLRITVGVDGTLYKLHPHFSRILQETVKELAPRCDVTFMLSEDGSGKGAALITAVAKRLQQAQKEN
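Test system: HK5 enzyme. Quantity: 5 µg/mL HK5 final. Reagent: glucose and ATP substrates. Schedule: 90 min reaction incubation at room temperature, dark. Technique: resazurin-to-resorufin fluorescence via G6PDH and diaphorase coupling, 525/613 nm. Control set: DMSO wells with and without enzyme mix.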
G6PDH counter: counter-screen for G6PDH assay hits: L. mesenteroides G6PDH inhibition. Purified L. mesenteroides G6PDH, diaphorase/resazurin coupled fluorescence, 45 min. inhibition, % at 5 µM. 200,000 compounds, 0.12% hits. AID 1020; in the data active = inhibition above about 50%
Diaph inh CS: diaphorase inhibition or chemical oxidation counter-screen; diaphorase resazurin-to-resorufin fluorescence, NADH, 16 min; bacterial (C. kluyveri) enzyme, not human; inhibition, % at 20 µM; 190,000 compounds, 0.69% hits;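 active = primary screen inhibition at 20 µM above a set limit, cut at about 50% in these data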
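Benchmarks: positive control wells lacking NADH, neutral wells with DMSO only. System: bacterial diaphorase enzyme (C. kluyveri). Input: 0.14 U/mL diaphorase, enzyme working solution. Detection: resorufin fluorescence, excitation 544 nm, emission 590 nm. Times: 16-min room-temperature incubation before reading.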
Each line names hits and unclear results; the compound was inactive in the other large screens. Sampled rows, rich in hits. Any-hit rate of the full collection: about 0.74%.

O=C(CN1C(=O)/C(=C2/SC(=S)N(CCS(=O)(=O)O)C2=O)c2ccccc21)Nc1cccc(C(F)(F)F)c1	HKDC1 inh 36.2 (no result: Diaph act CS, Arbovirus anti, G6PDH counter, Diaph inh CS)
CCCCOc1ccc2c(c1)/C(=C(\C(Cl)=C(Cl)Cl)[N+](=O)[O-])N2	Diaph inh CS 50
Cc1ccc(S(=O)(=O)Nc2ccc(O)c3ncccc23)cc1	G6PDH counter 50, Diaph inh CS 57
Nc1cc2nn(-c3ccccc3)nc2cc1Cl	G6PDH counter 55, Diaph inh CS 81
Cn1cc([N+](=O)[O-])c(C(=O)NCc2cc3cc(Cl)ccc3[nH]2)n1	Arbovirus anti 35
Cc1ccc2c(Cl)cc(Cl)c(OCC(=O)NCc3ccco3)c2n1	Diaph inh CS 54 (no result: HKDC1 inh)
CS(=O)(=O)Nc1ccccc1C(=O)O	none
CC(C)(CO)CNC(=O)CC1C(=O)NCCN1CC(c1ccccc1)c1ccccc1 (stereo not drawn)	Arbovirus anti 32
Cc1ccc(S(=O)(=O)Nc2ccc(O)c3cccnc23)cc1	none (no result: Diaph act CS, Arbovirus anti, G6PDH counter, Diaph inh CS)
CCOc1ccc2c(c1)/C(=C(\C(Cl)=C(Cl)Cl)[N+](=O)[O-])N2	Diaph inh CS 51
CCOC(=O)C1=C(C)N(C[C@@H]2CC[C@@H](Cc3ccc(-c4ccccc4)cc3)O2)C(=O)NC1c1ccc(Cl)cc1 (stereo partly drawn)	none (no result: Diaph act CS, Arbovirus anti, G6PDH counter, Diaph inh CS)
O=C(COc1ccccc1/C=C\c1nc(O)c([N+](=O)[O-])c(=O)[nH]1)Nc1ccccc1	Diaph inh CS 72
C=CCn1c(N)c(C(=O)NCc2cccnc2)sc1=S	Arbovirus anti 77
COC(=O)c1ccc(OCC(=O)c2ccccc2OC)cc1	none
O=C(COc1cccnc1[N+](=O)[O-])NCc1ccc(F)cc1	none (no result: Diaph act CS, Arbovirus anti, G6PDH counter, Diaph inh CS)
CCN(CC)c1ccc(C(=O)NNC(=O)c2cccn2C)cc1	none (no result: Diaph act CS, Arbovirus anti, G6PDH counter, Diaph inh CS)
C/C(=N\NC(=O)c1ccccc1)c1ccc(NC(=O)c2cccs2)cc1	none
COc1ccc(Cn2c(C)c(C)c(C#N)c2NC(=O)Nc2cccc(Cl)c2)cc1	Arbovirus anti 79.0
COc1ccc(-c2nc(C3CCCCC3)no2)cc1OC	Arbovirus anti 35
O=c1[nH]c2ccccc2c2nc3ccccn3c12	none
Cc1ccc(N2NC(=O)/C(=C/c3ccc(-c4ccc(Cl)c(C(=O)O)c4)o3)C2=O)cc1	none
COc1ccc(C2C=C(c3ccccc3)Nc3nnnn32)cc1 (stereo not drawn)	none
COc1cc(/C=C/C(=O)O)cc(S(=O)(=O)Nc2ccccc2Oc2ccccc2)c1OC	none (no result: Diaph act CS, Arbovirus anti, G6PDH counter, Diaph inh CS)
c1ccc(Nc2ccc3c4c(cccc24)CC3)cc1	none
OC(CNC1CCCCC1)CNC1CCCCC1	Arbovirus anti 39
COc1ccc(/C=C(\C#N)C(=O)OCC(=O)N2CC(C)OC(C)C2)cc1 (stereo not drawn)	none
COc1ccc(N2CCN(C(=O)Cn3nnc(-c4ccccc4N)n3)CC2)cc1	none
COc1cc(/C=C2\C(=O)NN(c3ccccc3)C2=O)cc([N+](=O)[O-])c1O	none
O=C(O)c1ccc(-c2nnc(-c3cccc(Br)c3)o2)cc1	none (no result: Diaph act CS, Arbovirus anti, G6PDH counter, Diaph inh CS)
Oc1c(Br)cc(C2N=C(c3ccccc3)NO2)cc1Br (stereo not drawn)	Arbovirus anti 33
CCOC(=O)c1c(C)sc2c1N(C(=O)CN(CC)CC)c1cc(Cl)ccc1S2	none
CC1CCC2(CC1)NC(=O)N(CC(=O)NCCc1c[nH]c3ccccc13)C2=O (stereo not drawn)	none (no result: Diaph act CS, Arbovirus anti, G6PDH counter, Diaph inh CS)
CCOc1ccc(NC(=S)Nc2cccc3cnccc23)cc1	Diaph inh CS 55.0
N#CC(c1nc2ccccc2nc1N1CCCC1)S(=O)(=O)c1ccccc1 (stereo not drawn)	Diaph inh CS 53
CCCOc1ccc(C(=O)CCC(=O)OCC(=O)Nc2cccc(S(N)(=O)=O)c2)cc1	none (no result: Diaph act CS, Arbovirus anti, G6PDH counter, Diaph inh CS)
COc1ccc(C2=CC(c3ccc(C)cc3)n3nnnc3N2)cc1 (stereo not drawn)	Arbovirus anti 38
Cc1cccc(NC2=C/C(=N/S(=O)(=O)c3cccs3)c3ccccc3C2=O)c1	HKDC1 inh 53, G6PDH counter 53
O=C(COC(=O)c1ccco1)Nc1nc2c(F)c(F)c(F)cc2s1	none (no result: Diaph act CS, Arbovirus anti, G6PDH counter, Diaph inh CS)
Cc1ccc(C(=O)NC(=S)NNC(=O)CC#N)cc1	Diaph inh CS 57
c1ccc(-c2nc(C3CCCCC3)no2)cc1	none
N#Cc1ccc(CN2CCN(C(=O)CNC(=O)Cc3ccccc3)CC2)cc1	none (no result: Diaph act CS, Arbovirus anti, G6PDH counter, Diaph inh CS)
Cn1c(C(=O)Nc2ccc3c(c2)OCCO3)cc2c(=O)n(C)c3ccccc3c21	Diaph inh CS 54
CCOc1cc(/C=C2\C(=O)NN(c3ccccc3)C2=O)cc([N+](=O)[O-])c1O	Diaph inh CS 53
COc1cccc(C2=CC(c3ccc(N(C)C)cc3)n3ncnc3N2)c1 (stereo not drawn)	Arbovirus anti 46 (no result: HKDC1 inh)
O=[N+]([O-])c1ccc(S(=O)(=O)c2cccc(C(F)(F)F)c2)nc1	none (no result: Diaph act CS, Arbovirus anti, G6PDH counter, Diaph inh CS)
CCN(CC)C(=O)c1ccccc1NS(C)(=O)=O	Diaph inh CS 73.6
O=C1NN(c2ccc(Cl)cc2)C(=O)/C1=C\c1ccc(-c2cccc(C(=O)O)c2)o1	Diaph inh CS 53
CN1OC[C@@H]2CN(C(=O)CCc3ccccc3)[C@H](c3cccc(N4CCOCC4)c3)C[C@@H]21	none (no result: Diaph act CS, Arbovirus anti, G6PDH counter, Diaph inh CS)
O=C(NCC1CCCO1)c1cn(-c2ccccc2)nc1-c1ccccc1 (stereo not drawn)	Diaph inh CS 58.3
O=C(c1ccc(S(=O)(=O)NCc2ccco2)cc1)N1CCN(Cc2ccccc2F)CC1	none (no result: Diaph act CS, Arbovirus anti, G6PDH counter, Diaph inh CS)
CCOC(=O)c1c(C)n(-c2ccc(C)cc2)c2c(C(C(C)=O)C(=O)O)c(Br)c(O)c(O)c12 (stereo not drawn)	Diaph inh CS 72.3
CCOC(=O)N1CCN(C(=O)c2ccc3c(=O)n(-c4ccc(OC)cc4OC)c(=S)[nH]c3c2)CC1	none
O=C1NN(c2ccccc2)C(=O)/C1=C\c1ccc(-c2cc([N+](=O)[O-])ccc2O)o1	Diaph inh CS 80
Cc1ccccc1CN(C)C(=O)COC(=O)c1ccc2[nH]c(C)c(C)c2c1	none (no result: Diaph act CS, Arbovirus anti, G6PDH counter, Diaph inh CS)
CN(Cc1ccccc1)C(=O)c1cccc(NC(=O)Cc2cccc(NC(=O)C3CCN(C(=O)c4ccccc4)CC3)c2)c1	none (no result: Diaph act CS, Arbovirus anti, G6PDH counter, Diaph inh CS)
COc1ccc(C(=O)N2CCC(C(=O)Nc3ccccc3C)CC2)cc1OC	none
O=c1nc2c(O)cccn2c2c1c(=O)[nH]c1ccccc12	Diaph inh CS 75
O=C(O)c1ccc(/C=N/NC(=O)c2cc(-c3ccc4c5c(cccc35)CC4)n[nH]2)cc1	Diaph inh CS 68
O=C(c1ccc(S(=O)(=O)Nc2ccccc2F)cc1)N1CCCC1	none (no result: Diaph act CS, Arbovirus anti, G6PDH counter, Diaph inh CS)
COC(=O)c1c(NC(=O)CSc2nnc(-c3ccco3)n2Cc2ccccc2)sc(C)c1C	Diaph inh CS 57
Cc1ccc(O)c(NC2=C(Cl)C(=O)N(Cc3ccccc3)C2=O)c1	Diaph inh CS 50.9
COc1ccc(NC(=O)CCC(=O)c2cccs2)cc1S(=O)(=O)Nc1ccc(Cl)cc1	Diaph inh CS 50
CC(C)(C)C1CCC(C(=O)Nc2ccccc2N2CCOCC2)CC1 (stereo not drawn)	none (no result: Diaph act CS, Arbovirus anti, G6PDH counter, Diaph inh CS)
